According to ChEMBL document CHEMBL1926638, “Anti-cancer activity of 5-O-alkyl 1,4-imino-1,4-dideoxyribitols” (Bioorg Med Chem, 2011):
Activity calls are given as the source filed them. The calls are words filed in the database; no cut-off is given here.

Tests used:
[1] = tested on: Canavalia ensiformis; experiment: Inhibition of jack beans alpha-mannosidase
[2] = tested on: SK-BR-3; experiment: Cytotoxicity against human SKBR3 cells after 72 hrs by MTS assay; type: functional, cell-based
Outline: (§1)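 SKBR3 (HER2+ breast cancer) cells exposed to compound for 72 h; number of metabolically active cells read by MTS tetrazolium reduction. Values are means of duplicate wells.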

[3] = tested on: SK-BR-3; experiment: Cytotoxicity against human SKBR3 cells assessed as cell viability 1 to 400 uM after 72 hrs by MTS assay; type: functional, cell-based; outline: as §1
[4] = tested on: Jurkat; experiment: Induction of apoptosis in human Jurkat cells assessed as cell death at 100 uM after 24 hrs by annexin V-7AAD double staining based flow cytometric analysis; type: functional
Outline: (§2)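 JURKAT cells treated with compound. Apoptosis quantified by annexin-V/7-AAD staining and flow cytometry: early apoptotic = annexin V+7AAD−, late = annexin V+7AAD+. At 10 µM, a time course of cell death was also run.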

[5] = tested on: PBMC; experiment: Induction of apoptosis in PBMC at 10 uM after 24 hrs by annexin-V and 7AAD double staining based flow cytometric analysis; type: cell-based
[6] = tested on: Jurkat; experiment: Induction of apoptosis in human Jurkat cells assessed as cell death at 10 uM after 24 hrs by annexin V-7AAD double staining based flow cytometric analysis; type: functional
Outline: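 Jurkat T-ALL cells exposed to 10 µM for 24 h (time-course series). Apoptosis quantified by annexin V and 7-AAD staining with flow cytometry. Early apoptotic = annexin V+/7AAD−, late apoptotic = annexin V+/7AAD+. Viability monitored in parallel by trypan blue exclusion. Values given as percent cell death.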

[7] = tested on: Jurkat; experiment: Cytotoxicity against human Jurkat cells by trypan blue assay; type: functional, cell-based
Outline: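 JURKAT cells exposed to compound; viability monitored by Trypan blue exclusion.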

[8] = tested on: SK-BR-3; experiment: Induction of apoptosis in human SKBR3 cells assessed as DNA fragmentation after 24 hrs by annexin-V propidium iodide based flow cytometric analysis; type: functional, cell-based
Outline: (§3)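 SKBR3 cells treated with compound, then cell-cycle distribution examined (G0/G1 and S fractions); at higher concentrations DNA fragmentation and hypodiploid nuclei scored. Described as preliminary assays.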

[9] = Cytotoxicity against mouse BA/F3 cells expressing tyrosine kinase at <10 uM after 48 hrs by resazurin reduction assay; type: cell-based; details: baf3, 48 h
Outline: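 15 Ba/F3 models, each proliferating through engineered expression of a specific tyrosine kinase. Compound incubated 48 h at concentrations below 10 µM, read by resazurin reduction. 9-point IC50 curves in three independent experiments.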

[10] = Induction of apoptosis in human CD34-positive and CD38-deficient hematopoietic progenitor cells assessed as cell death at 10 uM after 24 hrs by annexin V-7AAD double staining based flow cytometric analysis
[11] = tested on: Jurkat; experiment: Induction of apoptosis in human Jurkat cells assessed as cell death at 10 uM by annexin V-7AAD double staining based flow cytometric analysis; type: functional; details: TDE = time-dependent effect; outline: as §2
[12] = tested on: SK-BR-3; experiment: Cell cycle arrest in human SKBR3 cells assessed as reduction in S phase after 24 hrs by FITC-conjugated annexin-V propidium iodide based flow cytometric analysis; type: functional; outline: as §3
[13] = tested on: SK-BR-3; experiment: Induction of apoptosis in human SKBR3 cells assessed as hypodiploid cell nuclei appearance after 24 hrs by annexin-V propidium iodide based flow cytometric analysis; type: functional; outline: as §3
[14] = tested on: SK-BR-3; experiment: Cell cycle arrest in human SKBR3 cells assessed as accumulation in G0/G1 phase after 24 hrs by FITC-conjugated annexin-V propidium iodide based flow cytometric analysis; type: functional; outline: as §3
[15] = tested on: SK-BR-3; experiment: Cytotoxicity in human SKBR3 cells assessed as increase in intracellular vacuolization after 6 to 12 hrs; type: functional, cell-based
[16] = Induction of apoptosis in human CD34-positive and CD38-deficient hematopoietic progenitor cells assessed as late apoptotic cells at 10 uM after 24 hrs by annexin V-7AAD double staining based flow cytometric analysis
[17] = tested on: SK-BR-3; experiment: Cytotoxicity against human SKBR3 cells assessed as cell death at 6.25 uM after 72 hrs by MTS assay; type: functional, cell-based
[18] = tested on: Jurkat; experiment: Induction of apoptosis in human Jurkat cells assessed as late apoptotic cells at 10 uM after 24 hrs by annexin V-7AAD double staining based flow cytometric analysis; type: functional; outline: as §2
[19] = Induction of apoptosis in human CD34-positive and CD38-deficient hematopoietic progenitor cells assessed as early apoptotic cells at 10 uM after 24 hrs by annexin V based flow cytometric analysis
[20] = tested on: Jurkat; experiment: Induction of apoptosis in human Jurkat cells assessed as early apoptotic cells at 10 uM after 24 hrs by annexin V based flow cytometric analysis; type: functional; outline: as §2

| Inhibition activity [1] | Compound | Activity [2] | Activity [3] | also measured |
| --- | --- | --- | --- | --- |
| inactive | CCCCCCCCCCOC[C@H]1NC[C@H](O)[C@@H]1O | Active | Active | – |
| inactive | CCCCCOC[C@H]1NC[C@H](O)[C@@H]1O | – | – | – |
| inactive | C=CCCCOC[C@H]1NC[C@H](O)[C@@H]1O | – | – | – |
| inactive | CCCCCCCOC[C@H]1NC[C@H](O)[C@@H]1O | – | inactive | – |
| Active | O[C@H]1[C@@H](O)CN[C@@H]1COCc1ccc(-c2ccccc2)cc1 | – | Active | Activity [4]: Active |
| – | OC[C@H]1NC[C@H](O)[C@@H]1O [IMINORIBITOL] | – | inactive | Activity [5]: Non-toxic; Activity [6]: inactive; Activity [7]: inactive |
| inactive | CCCCC/C=C\C/C=C\CCCCCCCCOC[C@H]1NC[C@H](O)[C@@H]1O | Active | Active | – |
| inactive | CC/C=C\C/C=C\C/C=C\CCCCCCCCOC[C@H]1NC[C@H](O)[C@@H]1O | Active | Active | – |
| – | CCCCCCCC/C=C\CCCCCCCCOC[C@H]1NC[C@H](O)[C@@H]1O | – | – | Activity [8]: Active; Activity [9]: Non-toxic; Activity [10]: 60%; Activity [11]: tde; Activity [12]: Active; Activity [13]: Active; Activity [14]: Active; Activity [15]: Active; Activity [16]: 40%; Activity [17]: Active; Activity [18]: 60%; Activity [6]: 100%; IC50 ([2]; SK-BR-3, 72 h): 2 µM; Activity [19]: 20%; Activity [20]: 40%; IC50 [7]: 8 µM |
| inactive | O[C@H]1[C@@H](O)CN[C@@H]1COCc1ccccc1 | – | inactive | – |
| inactive | CCCCCCCCCCCCCCOC[C@H]1NC[C@H](O)[C@@H]1O | – | – | – |
| inactive | CCCCCC/C=C\CCCCCCCCOC[C@H]1NC[C@H](O)[C@@H]1O | Active | Active | – |
| inactive | CCCCCCCCCCCCCCCCCCOC[C@H]1NC[C@H](O)[C@@H]1O | Active | Active | – |
